Reference: ChEMBL document CHEMBL1130401, “Retinoic acid conjugates as potential antitumor agents: synthesis and biological activity of conjugates with Ara-A, Ara-C, 3(2H)-furanone, and aniline mustard moieties” (J Med Chem, 1997)
Values after ≈ are worked out from the molar mass of the structure shown.

Legend:
[1] = system: HL-60; assay: The cytotoxic activity in HL-60 cells; assay type: functional, cell-based; details: Homo sapiens
Outline: (§1)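 HL-60 cells from ATCC. Each well received 7.5 × 10⁴ cells plus test compound. Cells grew for 72 h at 37 °C in humidified, CO₂-controlled air, with growth linear over this period. Cells were then counted in a Coulter counter. IC50 is the concentration that cut cell number by 50%.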

[2] = system: HL-60; assay: Differentiating activity of compound in HL60 cells at conc 0.32 ug/mL; assay type: functional, Homo sapiens
Outline: (§2)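 10⁶ HL-60 cells were exposed to compound for 6 days, then resuspended in RPMI-1640 with 20% FBS and 2 mM L-glutamine. An equal volume of fresh NBT solution (2 mg/mL, with PMA 200 ng/mL in PBS pH 7.2) was added and incubated 40 min at 37 °C with shaking. Cells were chilled, pelleted and resuspended. Formazan-positive cells were counted by hemocytometer (≥200 cells scored). Untreated cultures served as controls.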

[3] = system: HL-60; assay: Differentiating activity of compound in HL60 cells at conc 0.08 ug/mL; assay type: functional, Homo sapiens; outline: as §2
[4] = system: HL-60; assay: (§3) Differentiating activity of compound in HL60 cells at conc 4 ug/mL; assay type: functional, Homo sapiens
Outline: (§4)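 HL-60 (ATCC) cells exposed to compound for 6 days; 10⁶ cells resuspended in 1 mL RPMI-1640 with 20% FBS and 2 mM L-glutamine, mixed with 1 mL fresh NBT (2 mg/mL) containing PMA 200 ng/mL in PBS pH 7.2, 40 min at 37 °C shaking, ice-stopped, pelleted. Formazan-positive cells counted by hemocytometer light microscopy, ≥200 cells scored; value = % NBT-positive cells.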

[5] = system: HL-60; assay: (§5) Differentiating activity of compound in HL60 cells at conc 1 ug/mL; assay type: functional, Homo sapiens; outline: as §4
[6] = system: HL-60; assay: Differentiating activity of compound in HL60 cells at conc 0.03 ug/mL; assay type: functional, Homo sapiens
[7] = system: HL-60; assay: Differentiating activity of compound in HL60 cells at conc 0.003 ug/mL; assay type: functional, Homo sapiens
[8] = system: HL-60; assay: Differentiating activity of compound in HL60 cells at conc 0.0003 ug/mL; assay type: functional, Homo sapiens
[9] = system: HL-60; assay: Differentiating activity of compound in HL60 cells at conc 0.2 ug/mL; assay type: functional, Homo sapiens; outline: as §2
[10] = system: HL-60; assay: Differentiating activity of compound in HL60 cells at conc 0.05 ug/mL; assay type: functional, Homo sapiens; outline: as §2
[11] = system: HL-60; assay: Cytotoxic activity in HL-60 cells; assay type: functional, cell-based; details: Homo sapiens; outline: as §1
[12] = system: HL-60; assay: as §5; assay type: functional, Homo sapiens; outline: as §2; remark: listed apart in the source
[13] = system: HL-60; assay: as §3; assay type: functional, Homo sapiens; outline: as §2; remark: listed apart in the source
[14] = system: HL-60; assay: Differentiating activity of compound in HL60 cells at conc 0.5 ug/mL; assay type: functional, Homo sapiens; outline: as §2
[15] = system: HL-60; assay: Differentiating activity of compound in HL60 cells at conc 2 ug/mL; assay type: functional, Homo sapiens; outline: as §2
[16] = system: HL-60; assay: Differentiating activity of compound in HL60 cells at conc 1.4 ug/mL; assay type: functional, Homo sapiens
[17] = system: HL-60; assay: Differentiating activity of compound in HL60 cells at conc 2.8 ug/mL; assay type: functional, Homo sapiens
[18] = system: HL-60; assay: Differentiating activity of compound in HL60 cells at conc 5.6 ug/mL; assay type: functional, Homo sapiens
[19] = system: HL-60; assay: Differentiating activity of compound in HL60 cells at conc 0.016 ug/mL; assay type: functional, Homo sapiens; outline: as §2
[20] = system: HL-60; assay: Differentiating activity of compound in HL60 cells at conc 0.4 ug/mL; assay type: functional, Homo sapiens; outline: as §2
[21] = system: HL-60; assay: Differentiating activity of compound in HL60 cells at conc 10 ug/mL; assay type: functional, Homo sapiens; outline: as §2
[22] = system: HL-60; assay: Differentiating activity of compound in HL60 cells at conc 50 ug/mL; assay type: functional, Homo sapiens; outline: as §2

CC1=C(/C=C/C(C)=C/C=C/C(C)=C/C(=O)OC/C=C(\C)C2=CC(=O)C(C)(C)O2)C(C)(C)CCC1
IC50 [1]: < 0.32 µg/mL
NBT positive cells [2]: 34%
NBT positive cells [3]: 33%

CC1=C(/C=C/C(C)=C/C=C/C(C)=C/C(=O)Nc2ccc(N(CCCl)CCCl)cc2)C(C)(C)CCC1
IC50 [1]: 3.7 µg/mL (≈ 7.18 µM)
NBT positive cells [4]: 43%
NBT positive cells [5]: 24%

CC1=C(/C=C/C(C)=C/C=C/C(C)=C/C(=O)Nc2ccn([C@@H]3O[C@H](CO)C(O)[C@@H]3O)c(=O)n2)C(C)(C)CCC1 (some centres not stated)
IC50 [1]: < 0.32 µg/mL
NBT positive cells [2]: 37%
NBT positive cells [3]: 29%

CC1=C(/C=C/C(C)=C/C=C/C(C)=C/C(=O)O)C(C)(C)CCC1 [TRETINOIN]
NBT positive cells [6]: 89%
NBT positive cells [7]: 67%
NBT positive cells [8]: 34%

CC1=C(/C=C/C(C)=C/C=C/C(C)=C/C(=O)Nc2ccn([C@@H]3O[C@@H]4CO[Si](C(C)C)(C(C)C)O[Si](C(C)C)(C(C)C)OC4[C@@H]3O)c(=O)n2)C(C)(C)CCC1 (some centres not stated)
NBT positive cells [9]: 54%
NBT positive cells [10]: 44%
IC50 [11]: < 0.32 µg/mL

CC1=C(/C=C/C(C)=C/C=C/C(C)=C/C(=O)NCCCNC(=O)/C=C(C)/C=C/C=C(C)/C=C/C2=C(C)CCCC2(C)C)C(C)(C)CCC1
NBT positive cells [12]: 33%
NBT positive cells [13]: 65%
IC50 [1]: 3.71 µg/mL (≈ 5.81 µM)

CC1=C(/C=C/C(C)=C/C=C/C(C)=C/C(=O)Nc2ncnc3c2ncn3[C@@H]2O[C@@H]3CO[Si](C(C)C)(C(C)C)O[Si](C(C)C)(C(C)C)OC3[C@@H]2O)C(C)(C)CCC1 (some centres not stated)
NBT positive cells [14]: 31%
NBT positive cells [15]: 31%
IC50 [1]: 2.08 µg/mL (≈ 2.63 µM)

C[S+](C)[O-] [DIMETHYL SULFOXIDE]
NBT positive cells [16]: 12%
NBT positive cells [17]: 28%
NBT positive cells [18]: 53%

CC1=C(/C=C/C(C)=C/C=C/C(C)=C/C(=O)Nc2ncnc3c2ncn3[C@@H]2O[C@H](CO)C(O)[C@@H]2O)C(C)(C)CCC1 (some centres not stated)
NBT positive cells [9]: 46%
NBT positive cells [10]: 41%
IC50 [1]: < 0.32 µg/mL

Nc1ccn([C@@H]2O[C@H](CO)[C@@H](O)[C@@H]2O)c(=O)n1 [CYTARABINE]
NBT positive cells [19]: 8%
IC50 [1]: 0.029 µg/mL (≈ 0.119 µM)
NBT positive cells [20]: 20%
NBT positive cells [3]: 5%

CC1=C(/C=C/C(C)=C/C=C/C(C)=C/C(=O)O[C@H]2C(O)[C@@H](CO)O[C@H]2n2cnc3c(N)ncnc32)C(C)(C)CCC1 (some centres not stated)
NBT positive cells [14]: 34%
NBT positive cells [15]: 36%
IC50 [1]: 1.96 µg/mL (≈ 3.57 µM)

Nc1ncnc2c1ncn2[C@@H]1O[C@H](CO)[C@@H](O)[C@@H]1O [VIDARABINE]
NBT positive cells [21]: 9%
IC50 [1]: 20.9 µg/mL (≈ 78.2 µM)
NBT positive cells [22]: 12%
